Screening results deposited in PubChem by The Scripps Research Institute Molecular Screening Center.
RORa inhibitor: inhibitors of human nuclear receptor RORA. inhibition, % at 10 µM. CHO-K1 Gal4-RORA LBD luciferase reporter, luminescence. 65,000 compounds, 0.43% hits. P35398;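 active = inhibition above the mean of all tested compounds plus 3 SD, cut at about 52% in these data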
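test system = CHO-K1 Gal4-RORA LBD luciferase reporter cells | dosing = 10 µM single point | times = 20 h compound treatment, 37 °C | signal = luciferase luminescence | read-out = % inhibition of basal luciferase versus +RORA/-RORA DMSO controls | benchmarks = mock-transfected cells as 100%, +RORA DMSO cells as 0% | replicates = tested once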
A number is an active result. Only a selection was taken, and hits are over-represented in it overall.

Results for c1ccc(Cc2nc(-c3ccccn3)no2)cc1 ?
RORa inhibitor: inactive

What do the screens show for `O=C(Nc1ccc(CN2CCOCC2)cc1)c1cccc(F)c1`?
RORa inhibitor: inactive

How did COc1cccc(-c2nnc3n2N=C(C(C)(C)C)CS3)c1 do in these assays?
RORa inhibitor: 62

What do the screens show for `Clc1cc(Cl)c(OCc2nc(-c3ccccn3)no2)cc1Cl`?
RORa inhibitor: inactive

Results for Cc1c(C(=O)NCc2cccnc2)sc2nc(-c3ccccc3)cn12 ?
RORa inhibitor: inactive

What do the screens show for `O=C(CC1C(=O)NCCN1C(=O)Nc1ccccc1)Nc1cccc(C(F)(F)F)c1` (stereo not drawn)?
RORa inhibitor: inactive

Results for Cc1ccnc(N2CCN(c3c4c(c(C#N)c5nc6ccccc6n35)CCC4)CC2)c1 ?
RORa inhibitor: inactive

What do the screens show for `CSCCC(CO)NC(=O)OCc1ccccc1` (stereo not drawn)?
RORa inhibitor: inactive

How did Cn1nc(CC(=O)Nc2ccc3c(c2)OCCO3)c2ccccc2c1=O do in these assays?
RORa inhibitor: 74.8

What do the screens show for `CCOC(=O)Nc1ccc2c(c1)N(C(=O)N1CCN(C)CC1)c1ccccc1S2`?
RORa inhibitor: inactive

Results for O=S(=O)(NCc1ccc(Cl)cc1)c1cnc[nH]1 ?
RORa inhibitor: inactive

What do the screens show for `COC(=O)c1ccc(CSc2nc3c(c(=O)n2-c2ccc(Br)cc2)SCC3)o1`?
RORa inhibitor: inactive

Results for Nc1nnnn1/N=C/C(Br)=C/c1ccccc1 ?
RORa inhibitor: 76.9

Results for Cc1ccc(S(=O)(=O)N(CC(=O)N2CCCC2)C2CCCCC2)cc1 ?
RORa inhibitor: inactive

What do the screens show for `Cc1nnc(SCC(=O)N2CCc3ccccc32)s1`?
RORa inhibitor: inactive

What do the screens show for `CS(=O)(=O)c1ccc2nc(NC(=O)c3ccco3)sc2c1`?
RORa inhibitor: inactive

How did CCOC(=O)N1CCN(Cc2nc3c(c(=O)[nH]c(=O)n3C)n2CCCc2ccccc2)CC1 do in these assays?
RORa inhibitor: inactive

What do the screens show for `O=C(NC(Cc1ccccc1)c1nc2ccccc2[nH]1)C1CC(=O)N(c2ccc3c(c2)OCCO3)C1` (stereo not drawn)?
RORa inhibitor: inactive

How did CCCC(=O)Nc1nc2ccc(OC)cc2s1 do in these assays?
RORa inhibitor: inactive

What do the screens show for `O=S(=O)(c1ccc2c(c1)C(=NO)c1cc(S(=O)(=O)N3CCCCC3)ccc1-2)N1CCCCC1`?
RORa inhibitor: 66

What do the screens show for `CC(=O)Nc1nc2ccc(-c3nc4ccccc4o3)cc2s1`?
RORa inhibitor: inactive

How did CC(C)(C)c1ccc(OCc2nc(-c3ccccn3)no2)c(Br)c1 do in these assays?
RORa inhibitor: inactive

Results for Cc1ccc(C2=Nc3ccccc3NC(C)(c3ccc(C)o3)C2)o1 (stereo not drawn) ?
RORa inhibitor: inactive

What do the screens show for `Cn1c(SCC(N)=O)nnc1C1CCN(C(=O)NCc2ccccc2)CC1`?
RORa inhibitor: inactive

How did CC(C)Cn1c(N)c(C(=O)CSc2ccc3c(c2)OCCO3)c(=O)n(C)c1=O do in these assays?
RORa inhibitor: 78

What do the screens show for `CC(C)=CCC(C)(C)CNC(=O)NC1CCCCC1`?
RORa inhibitor: inactive

How did O=C(Nc1nc2cc3c(cc2s1)OCO3)C1=COCCO1 do in these assays?
RORa inhibitor: 68

Results for NC(=O)CC1NC(=O)c2ccccc21 (stereo not drawn) ?
RORa inhibitor: inactive

What do the screens show for `COCCn1c(C)cc(C(=O)COC(=O)c2n[nH]c3ccccc23)c1C`?
RORa inhibitor: 58.4

What do the screens show for `CCCCNc1ncnc2c1cnn2-c1ccc(Cl)cc1`?
RORa inhibitor: inactive

Results for CC1CCc2cc(F)cc3c(O)c(C(=O)Nc4cnccn4)c(=O)n1c23 (stereo not drawn) ?
RORa inhibitor: inactive

How did COCCN(CCOC)C(=O)CCn1c(=O)oc2ccccc21 do in these assays?
RORa inhibitor: inactive

How did CC(=O)C(C)Oc1ccc2c3c(c(=O)oc2c1C)CCCC3 (stereo not drawn) do in these assays?
RORa inhibitor: inactive

How did Cc1ccc2c(c1)nnn2C1CCN(S(C)(=O)=O)CC1 do in these assays?
RORa inhibitor: inactive

What do the screens show for `O=C(Nc1ccc(Cl)cc1)c1ccc2c(c1)OCO2`?
RORa inhibitor: inactive

Results for CC(=NC1CCCCC1)C1=C(O)c2ccccc2C1=O ?
RORa inhibitor: inactive

How did O=C(NCc1ccco1)c1cnn2c(C(F)(F)F)cc(-c3cccs3)nc12 do in these assays?
RORa inhibitor: inactive

What do the screens show for `COc1cccc(C2C(C(=O)c3ccco3)=C(O)C(=O)N2CCCN2CCOCC2)c1OC` (stereo not drawn)?
RORa inhibitor: inactive

Results for Clc1ccc(OCc2nnc(-c3ccccc3Br)o2)c(Cl)c1 ?
RORa inhibitor: inactive

Results for c1ccc(Cn2c(-c3ccco3)nc3nc4ccccc4nc32)cc1 ?
RORa inhibitor: inactive

How did N#CNC1=NCN(Cc2ccccc2)CN1 do in these assays?
RORa inhibitor: inactive

How did CCn1nnc(-c2ccccc2NC(=O)C(F)(F)F)n1 do in these assays?
RORa inhibitor: inactive

How did Clc1cccc(-c2nc(-c3ccccn3)no2)c1 do in these assays?
RORa inhibitor: 62
